We go through six molecules from paper PMC8056934 (Journal of Applied Glycoscience, 2017).

The conditions of data set [1]: 30 °C and pH 7.0; cited from earlier work.
Data set [2] can be described thus: Heat treatment of 3ketoLG and 3ketoMeβGlc in sodium phosphate buffer, HPLC. The class given is physicochemical. As to conditions: sodium phosphate buffer 50 mM, pH 8.0, 60 min at 60 °C. Put shortly:
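Samples are analysed by HPLC on a Shodex SUGAR KS-801 column (8.0 × 300 mm). Water is the eluent at 1 mL/min and 60 °C, with corona charged-aerosol detection. Chromatograms taken before and after heat treatment are compared.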

A short description of data set [3]: Stability of 3ketoLG in acid. As to conditions: 100 °C, 1 h. The class given is physicochemical. Put shortly:
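Test ketosugar at 10 mM is dissolved in HCl (1, 10 or 100 mM) and held at 100 °C for 1 h. After cooling, samples are diluted 1:20 in water. Remaining ketosugar is quantified by HPLC (50 µL injection) on a KS-801 column with water eluent and charged-aerosol detection.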

Data set [4] is described as follows: Solubility in aqueous solution. The format is physicochemical. Particulars: aqueous solution / reaction mixture.
Data set [5] in a line: Stability of 3ketoLG in buffer. As to conditions: for k: 10 mM 3ketoLG; for Ea: linear regression of the Arrhenius equation. The class given is physicochemical. The essentials:
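Ketosugar is incubated at 30–70 °C in 50 mM sodium phosphate or 50 mM sodium acetate (pH 4.0, 5.0) buffers. At each time point, aliquots are diluted 1:20 into 1 mM acetic acid and quantified by HPLC. k comes from a single-exponential fit of the time course, and t1/2 = ln2/k. Ea at each pH comes from linear Arrhenius regression.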

The target of another data set is pyranose oxidase (P2O) (Trametes versicolor, UniProt P79076). Briefly: Measurement of P2O activity. The format is biochemical, Coriolus sp. As to conditions: for Km: P2O, LG: linear S–V relationship between 4 and 40 mM.
The mark [6] stands for this setting: substrate 10 mM, 30 °C, MOPS-Na buffer 25 mM, pH 7.5.

What is called half-life is the time in which the quantity being followed falls by half. Broadly, the Km is the concentration of substrate that gives half-maximal velocity.

Molecules are shown by their SMILES. Entries after “also recorded” stand apart in the source; their conditions may differ.

Regarding `O=C1CO[C@H](CO)[C@@H](O[C@@H]2O[C@H](CO)[C@@H](O)[C@H](O)[C@H]2O)[C@@H]1O` [1,5-anhydro-4-O-β-D-glucopyranosyl-D-fructose], the half-life in data set [1] is given as 17 h.
As to `O=C1[C@@H](O)[C@@H]2OC[C@@H](O2)[C@H]1O` [3ketoLG, 1,6-anhydro-β-D-ribo-hexopyranos-3-ulose], the “Change on heat treatment (HPLC)” value in data set [2] is given as “significantly decreased”. Besides, the “Decrease of 3ketoLG” value in data set [3] (1 mM HCl) was “No significant decrease”. This molecule also yielded a 3ketoLG remained in data set [3] (100 mM HCl) of more than 90%. Also, the Solubility result in data set [4] is reported as “poor solubility; also recorded: low solubility”. The k in data set [5] (pH 4.0, 70 °C, sodium acetate buffer 50 mM) was 0.062 ± 0.002 h⁻¹; in data set [5] (pH 5.0, 70 °C, sodium acetate buffer 50 mM) it was 0.20 ± 0.01 h⁻¹; in data set [5] (pH 6.0, 40 °C, sodium phosphate buffer 50 mM), 0.028 ± 0.003 h⁻¹; in data set [5] (pH 6.0, 50 °C, sodium phosphate buffer 50 mM), 0.085 ± 0.005 h⁻¹; in data set [5] (pH 6.0, 60 °C, sodium phosphate buffer 50 mM), 0.32 ± 0.04 h⁻¹; in data set [5] (pH 6.0, 70 °C, sodium phosphate buffer 50 mM) it was 1.0 ± 0.1 h⁻¹. Besides, the k turned out to be 0.043 ± 0.003 h⁻¹ in data set [5] (pH 7.0, 30 °C, sodium phosphate buffer 50 mM); 0.13 ± 0.01 h⁻¹ in data set [5] (pH 7.0, 40 °C, sodium phosphate buffer 50 mM); 0.33 ± 0.02 h⁻¹ in data set [5] (pH 7.0, 50 °C, sodium phosphate buffer 50 mM); 1.7 ± 0.1 h⁻¹ in data set [5] (pH 7.0, 60 °C, sodium phosphate buffer 50 mM); 4.4 ± 0.1 h⁻¹ in data set [5] (pH 7.0, 70 °C, sodium phosphate buffer 50 mM); 0.083 ± 0.005 h⁻¹ in data set [5] (pH 8.0, 30 °C, sodium phosphate buffer 50 mM). Besides, the k in data set [5] (pH 8.0, 40 °C, sodium phosphate buffer 50 mM) is 0.21 ± 0.02 h⁻¹; in data set [5] (pH 8.0, 50 °C, sodium phosphate buffer 50 mM), 0.57 ± 0.03 h⁻¹; in data set [5] (pH 8.0, 60 °C, sodium phosphate buffer 50 mM), 3.0 ± 0.1 h⁻¹; in data set [5] (pH 8.0, 70 °C, sodium phosphate buffer 50 mM) it was 9.1 ± 0.4 h⁻¹. Besides, the Ea in data set [5] (pH 6.0) is 26.1 kcal/mol; in data set [5] (pH 7.0), 24.4 kcal/mol; in data set [5] (pH 8.0), 24.9 kcal/mol.
In the case of `OC[C@H]1OC(O)[C@H](O)[C@@H](O)[C@@H]1O` (stereo partly drawn) [D-glucose], the Km at pyranose oxidase (P2O) came to 1000 µM. In addition, on pyranose oxidase (P2O) (setting [6]), the “Specific activity of P2O” value stood at 5.1 U/mg-solid. Further, the “Specific activity of P2O relative to D-glucose” value at pyranose oxidase (P2O) (substrate 10 mM, 30 °C, MOPS-Na buffer 25 mM, pH 7.5, D-glucose = 100 %) was 100%.
Take `O[C@@H]1[C@@H](O)[C@@H]2OC[C@@H](O2)[C@H]1O` [LG, 1,6-anhydro-β-D-glucopyranose]: the Km at pyranose oxidase (P2O) was more than 40000 µM. Further, on pyranose oxidase (P2O) (setting [6]), the “Specific activity of P2O” value was found to be 0.018 U/mg-solid.
As to `O=C[C@H](O)[C@@H](O)[C@H](O[C@@H]1O[C@H](CO)[C@@H](O)[C@H](O)[C@H]1O)[C@H](O)CO` [cellobiose], the “Oxidation by P2O” value on pyranose oxidase (P2O) was “did not oxidize”.
In the case of `COC1OC(CO)C(O)C(O)C1O` [methyl-α-D-glucopyrnaoside], at pyranose oxidase (P2O), the “Oxidation by P2O” value is “did not oxidize”.
